# Tests used:
# [1] = test system: Human immunodeficiency virus 1; assay: Antiviral activity against HIV-1 harboring NNTRI-resistant reverse transcriptase Y181C mutant infected in human MT4 cells assessed as inhibition of virus-induced cytopathic effect by MTT method; type: functional, organism-based; details: Human immunodeficiency virus 1, MT4
# Summary of the method: (§1)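 MT-4 lymphoid cells infected with HIV-1 carrying RT K103N, Y181C or Y188L, with a range of drug concentrations present. Viable cells counted by MTT colorimetric assay at day 5 post-infection. […] Highest concentration tested was limited by precipitation in culture medium. Means of at least two experiments.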
# [2] = Cytotoxicity against human MT4 cells assessed as induction of cell death by MTT method; type: cell-based
# Summary of the method: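 Mock-infected MT-4 cells exposed to a range of drug concentrations. Viability read by MTT colorimetry at day 5. […] Top concentration was limited where compound precipitated in the culture medium. Means of at least two experiments.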
# [3] = test system: Human immunodeficiency virus 1; assay: Antiviral activity against HIV-1 harboring NNTRI-resistant reverse transcriptase Y188L mutant infected in human MT4 cells assessed as inhibition of virus-induced cytopathic effect by MTT method; type: functional, organism-based; details: Human immunodeficiency virus 1, MT4; summary of the method: as §1
# [4] = target: Human immunodeficiency virus type 1 reverse transcriptase (Human immunodeficiency virus 1) (UniProt Q72547)
# [5] = test system: Human immunodeficiency virus 1; assay: Antiviral activity against HIV-1 harboring NNTRI-resistant reverse transcriptase K103N mutant infected in human MT4 cells assessed as inhibition of virus-induced cytopathic effect by MTT method; type: functional, organism-based; details: Human immunodeficiency virus 1, MT4
# [6] = test system: Human immunodeficiency virus type 1 reverse transcriptase (Human immunodeficiency virus 1), Q72547 [K103N]
# [7] = Selectivity index, ratio of CC50 for human MT4 cells to EC50 for wild type HIV-1 NL4-3 infected in human MT4 cells; type: toxicity, cell-based; details: read-out: Ratio CC50/EC50
# Summary of the method: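 Ratio of CC50 to EC50, both from MTT readings in MT-4 cells at day 5. CC50 was taken in mock-infected cells and EC50 in cells infected with wild-type NL4-3. Values are means of at least two experiments.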
# [8] = test system: Human immunodeficiency virus 1; assay: Antiviral activity against wild type HIV-1 NL4-3 infected in human MT4 cells assessed as inhibition of virus-induced cytopathic effect by MTT method; type: functional, organism-based; details: Human immunodeficiency virus 1, NL4-3, MT4
# Summary of the method: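 MT-4 lymphoid cells infected with wild-type HIV-1 NL4-3 while exposed to a range of drug concentrations. Viable cells counted by tetrazolium (MTT) colorimetry at day 5 post-infection. Means of at least two experiments.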
# [9] = test system: Human immunodeficiency virus type 1 reverse transcriptase (Human immunodeficiency virus 1), Q72547 [L100I]
# [10] = test system: Human immunodeficiency virus 1; assay: Fold resistance, ratio of EC50 for HIV-1 harboring NNTRI-resistant reverse transcriptase Y181C mutant infected in human MT4 cells to EC50 for wild type HIV-1 NL4-3 infected in human MT4 cells; type: functional
# Summary of the method: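 MT-4 cells infected with HIV-1 mutant (K103N or Y181C) or wild-type NL4-3, with drug present. […] Fold resistance is the mutant EC50 divided by the wild-type NL4-3 EC50. EC50 values are means of at least two experiments.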
# [11] = test system: Human immunodeficiency virus 1; assay: Fold resistance, ratio of EC50 for HIV-1 harboring NNTRI-resistant reverse transcriptase K103N mutant infected in human MT4 cells to EC50 for wild type HIV-1 NL4-3 infected in human MT4 cells; type: functional
Structure (SMILES),EC50 [1] [nM],CC50 [2] [nM],EC50 [3] [nM],ID50 [4] [nM],EC50 [5] [nM],ID50 [6] [µM],selectivity ratio [7],EC50 [8] [nM],ID50 [9] [µM],Ratio EC50 [10],Ratio EC50 [11],pID50 [4]
CCC(c1nc(SC(C)C)[nH]c(=O)c1C)c1c(F)cccc1Cl (racemic),> 3000,> 3000,> 3000,6,> 3000,0.42,> 36,84,0.12,–,–,–
CCC(C)Sc1nc(C(CC)c2c(F)cccc2Cl)c(C)c(=O)[nH]1 (racemic),> 3000,> 3000,> 3000,2,> 3000,0.45,> 56,54,0.12,–,–,–
CCCCSc1nc(Cc2c(F)cccc2Cl)c(C)c(=O)[nH]1,2300,> 73000,> 73000,–,20000,–,> 664,110,–,21,182,–
O=c1cc(Cc2c(F)cccc2Cl)nc(SC2CCCC2)[nH]1,18300,> 74000,> 74000,–,42100,–,> 493,150,–,122,281,–
CCCCSc1nc(C(CC)c2c(F)cccc2Cl)c(C)c(=O)[nH]1 (racemic),> 3000,> 3000,> 3000,3,> 3000,1,> 27,110,0.26,–,–,–
Cc1c(Cc2c(F)cccc2Cl)nc(SC2CCCC2)[nH]c1=O,> 71000,> 71000,> 71000,–,> 71000,–,> 394,180,–,–,–,–
CCC(C)Sc1nc(Cc2c(F)cccc2Cl)c(C)c(=O)[nH]1 (configuration not stated),5200,> 73000,> 73000,–,5400,–,> 1550,47,–,111,115,–
CCC(C)Sc1nc(C(C)c2c(F)cccc2Cl)c(C)c(=O)[nH]1 (racemic),390,> 1500,> 1500,–,320,–,–,0.3,–,–,–,–
CCCSc1nc(C(C)c2c(F)cccc2F)c(CC)c(=O)[nH]1 (racemic),> 3000,> 3000,> 3000,3,> 3000,0.43,> 12,240,0.27,–,–,–
Cc1c([C@@H](C)c2c(F)cccc2F)nc(SC2CCCC2)[nH]c1=O,–,–,–,–,–,–,–,–,–,–,–,6
CCCCSc1nc(O)c(C)c(C(C)c2c(F)cccc2F)n1 (racemic),> 3000,> 3000,> 3000,3,> 3000,0.45,> 60,50,0.23,–,–,–
CC(C)Sc1nc(Cc2c(F)cccc2Cl)cc(=O)[nH]1,17800,> 80000,> 80000,–,39200,–,> 210,380,–,47,103,–
CCc1c(C(C)c2c(F)cccc2Cl)nc(SC2CCCC2)[nH]c1=O (racemic),> 3000,> 3000,> 3000,24,> 3000,1.8,–,> 3000,0.53,–,–,–
Cc1c(C(C)c2c(F)cccc2F)nc(SC(C)C)[nH]c1=O (racemic),–,> 3000,–,–,–,–,> 3000,–,–,–,–,–
Cc1c([C@@H](C)c2c(F)cccc2Cl)nc(SC(C)C)[nH]c1=O,> 36900,> 36900,> 36900,–,> 36900,–,–,220,–,–,–,–
Cc1c([C@H](C)c2c(F)cccc2Cl)nc(SC(C)C)[nH]c1=O,150,> 23500,350,–,10,–,–,0.03,–,–,–,–
CCC(c1nc(SC2CCCC2)[nH]c(=O)c1C)c1c(F)cccc1Cl (racemic),> 3000,> 3000,> 3000,4,> 3000,0.34,> 5,580,0.068,–,–,–
O=C1Nc2ccc(Cl)cc2[C@@](C#CC2CC2)(C(F)(F)F)O1 [EFAVIRENZ],13,> 3000,1970,–,–,–,–,–,–,–,–,–
Cc1ccnc2c1NC(=O)c1cccnc1N2C1CC1 [NEVIRAPINE],> 7000,> 7000,> 7000,–,–,–,–,–,–,–,–,–
CCCCSc1nc(C(CC)c2c(F)cccc2F)c(C)c(=O)[nH]1 (racemic),> 3000,> 3000,> 3000,3,> 3000,0.28,> 130,23,0.23,–,–,–
CCCSc1nc(C(C)c2c(F)cccc2Cl)c(CC)c(=O)[nH]1 (racemic),> 3000,> 3000,> 3000,10,> 3000,2.6,> 107,28,0.23,–,–,–
CCc1c(C(C)c2c(F)cccc2F)nc(SC(C)C)[nH]c1=O (racemic),> 3000,> 3000,> 3000,12,> 3000,0.83,> 34,89,27.2,–,–,–
Cc1c(C(C)c2c(F)cccc2Cl)nc(SC(C)C)[nH]c1=O (racemic),250,> 15000,3400,–,140,–,–,0.04,–,–,–,–
CCCCSc1nc(C(C)c2c(F)cccc2Cl)c(CC)c(=O)[nH]1 (racemic),> 3000,> 3000,> 3000,22,> 3000,2.3,> 47,64,0.33,–,–,–
CCCSc1nc(C(C)c2c(F)cccc2F)c(C)c(=O)[nH]1 (racemic),> 3000,> 3000,> 3000,1,> 3000,0.38,> 107,28,0.23,–,–,–
Cc1c([C@H](C)c2c(F)cccc2F)nc(SC2CCCC2)[nH]c1=O,–,–,–,–,–,–,–,–,–,–,–,8.1
CCc1c(C(C)c2c(F)cccc2F)nc(SC(C)CC)[nH]c1=O (racemic),> 3000,> 3000,> 3000,11,> 3000,0.45,> 21,140,0.11,–,–,–
CCc1c(C(C)c2c(F)cccc2Cl)nc(SC(C)C)[nH]c1=O (racemic),> 3000,> 3000,> 3000,48,> 3000,2.6,> 3,960,1.1,–,–,–
CCc1c(C(C)c2c(F)cccc2Cl)nc(SC(C)CC)[nH]c1=O (racemic),> 3000,> 3000,> 3000,8,> 3000,2.4,> 11,270,0.4,–,–,–

# Source: ChEMBL document CHEMBL3286172, “Exploring the role of 2-chloro-6-fluoro substitution in 2-alkylthio-6-benzyl-5-alkylpyrimidin-4(3H)-ones: effects in HIV-1-infected cells and in HIV-1 reverse transcriptase enzymes” (J Med Chem, 2014)
